Assay results from ChEMBL document CHEMBL4190353, “Synthesis, structure-activity relationships and preliminary mechanism of action of novel water-soluble 4-quinolone-3-carboxamides as antiproliferative agents” (Eur J Med Chem, 2017).
Calls of active or inactive are those of the source. The rule behind the calls is not given here.

Experiments:
HCT-116 [1] = assay: […] of ROS generation in human HCT116 cells at 8 uM incubated for 24 hrs by H2DCFDA dye based flow cytometry; format: functional, cell-based
In short: (§1)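 HCT116 cells pre-treated 5 h with H2O, 7.5 mM L-NAC or 7.5 mM GSH, then exposed to compound for 24 h. Cells collected, washed twice in PBS, and resuspended in serum-free McCoy's 5A with 10 nM H2DCFDA for 20 min at 37 °C in the dark. After two PBS washes, relative ROS measured by flow cytometry.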

RKO [2] = assay: Inhibition of colony formation of human RKO cells incubated for 24 hrs by crystal violet staining based photography; format: functional, cell-based
In short: (§2)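 Cells (HCT116, RKO, HCT116 p53-/-, HCT116 Bax-/-) seeded at 300 per well in 12-well plates for 48 h, then treated 24 h. Drug medium replaced with fresh medium; about 10 days later colonies stained 15 min with crystal violet, photographed and counted. Run in triplicate.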

HCT-116 [3] = assay: Induction of apoptosis in human HCT116 cells assessed as early apoptotic cells level at 2 uM incubated for 24 hrs by Annexin V-FITC/PI staining based cytometry (reference value: 1.3%); format: functional
HCT-116 [4] = assay: Inhibition of colony formation of human HCT116 cells pre-treated with 7.5 mM GSH for 2 hrs followed by 16 to 32 uM compound addition and further incubated for 24 hrs and measured after 10 days post dose in fresh medium by crystal violet staining based photography; format: functional, cell-based
In short: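 HCT116 seeded at about 300 per well in 12-well plates and grown 2 h. Pre-treated 2 h with H2O, 7.5 mM L-NAC or GSH, then exposed to compound for 24 h. Colonies grown 10 days in fresh medium, stained with crystal violet and counted. Triplicate wells.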

HCT-116 [5] = assay: Cytotoxicity against human HCT116 cells assessed as reduction in cell viability incubated for 24 hrs by MTT assay; format: functional, cell-based; settings: HCT-116, 24 h
In short: (§3)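 Cells were kept in McCoy's 5A with 10% fetal bovine serum, streptomycin and 100 units·mL⁻¹ penicillin at 37 °C under 5% CO₂/95% air. Viability was read by MTT optical density. IC50 is the concentration that lowers optical density by 50% relative to untreated cells. Values are means with SD of at least three independent determinations.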

HCT-116 [6] = assay: Induction of apoptosis in Bax-/- human HCT116 cells assessed as late apoptotic cells level incubated for 48 hrs by Annexin V-FITC/PI staining based cytometry (reference value: 0.1%); format: functional
In short: (§4)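 Cells were plated at 5×10^5 per well and treated once 80% confluent. After trypsinisation and two washes in ice-cold PBS (pH 7.4), cells were stained with Annexin V-FITC and PI for 15 min at room temperature in the dark. Analysis was by flow cytometry. The legend gives vehicle or 4 µM for the p53-/- and Bax-/- lines.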

HCT-8 = assay: Cytotoxicity against human HCT8 cells assessed as reduction in cell viability incubated for 24 hrs by MTT assay; format: functional, cell-based; settings: HCT-8, 24 h; in short: as §3
HCT-116 [7] = assay: Induction of apoptosis in human HCT116 cells assessed as G1 phase cells level at 2 uM incubated for 24 hrs by […]PI staining based cytometry (reference value: 65.2%); format: functional
In short: (§5)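 Cells were treated for 24 h, then fixed in 75% ethanol at -20 °C overnight. RNA was digested with 0.2 mg/mL RNase A for 30 min at 37 °C. Cells were stained with 50 µg/mL PI for 30 min in the dark, and DNA content was read by flow cytometry.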

HCT-116 [8] = assay: […] of ROS generation in human HCT116 cells pre-treated with 7.5 mM L-NAC for […] followed by 8 uM compound addition and further incubated for 24 hrs by H2DCFDA dye based flow cytometry; format: functional, cell-based; in short: as §1
HCT-116 [9] = assay: Inhibition of colony formation of human HCT116 cells incubated for 24 hrs and measured after 10 days post dose in fresh medium by crystal violet staining based photography; format: functional, cell-based; in short: as §2
HCT-116 [10] = assay: Induction of apoptosis in Bax-/- human HCT116 cells assessed as necrotic cells level at 4 uM incubated for 48 hrs by Annexin V-FITC/PI staining based cytometry (reference value: 0.3%); format: functional; in short: as §4
HCT-116 [11] = assay: Induction of apoptosis in human HCT116 cells assessed as necrotic cells level incubated for 48 hrs by Annexin V-FITC/PI staining based cytometry (reference value: 0.2%); format: functional
HCT-116 [12] = assay: Induction of apoptosis in human HCT116 cells assessed as viable cells level incubated for 48 hrs by Annexin V-FITC/PI staining based cytometry (reference value: 98.7%); format: functional
HCT-116 [13] = assay: Induction of apoptosis in Bax-/- human HCT116 cells assessed as viable cells level pre-incubated with 20 uM pan-caspase inhibitor Z-VAD-FMK for 5 hrs followed by compound addition and further incubated for 48 hrs by Annexin V-FITC/PI staining based cytometry (reference value: 92.9%); format: functional
BGC-823 = assay: Cytotoxicity against human BGC823 cells assessed as reduction in cell viability incubated for 24 hrs by MTT assay; format: functional, cell-based; settings: BGC-823, 24 h; in short: as §3
HepG2 = assay: Cytotoxicity against human HepG2 cells assessed as reduction in cell viability incubated for 24 hrs by MTT assay; format: functional, cell-based; settings: HepG2, 24 h; in short: as §3
HCT-116 [14] = assay: Induction of apoptosis in human HCT116 cells assessed as necrotic cells level at 4 uM incubated for 24 hrs by Annexin V-FITC/PI staining based cytometry (reference value: 1.6%); format: functional
HCT-116 [15] = assay: Induction of apoptosis in human HCT116 cells assessed as increase in cleaved PARP level incubated for 48 hrs by Western blot method; format: functional, cell-based
In short: (§6)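 Lysates were made in SDS buffer (2% SDS, 50 mM Tris-HCl pH 6.8) and quantified by BCA. Equal protein was run on 10% SDS-PAGE and transferred to PVDF. Membranes were blocked in 5% milk, probed overnight at 4 °C for cleaved PARP (1:1000) with GAPDH (1:5000), and detected with HRP secondary antibody and ECL.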

RKO [16] = assay: Cytotoxicity against human RKO cells assessed as reduction in cell viability incubated for 24 hrs by MTT assay; format: functional, cell-based; in short: as §3
HCT-116 [17] = assay: Induction of apoptosis in human HCT116 cells assessed as subG1 phase cells level at 2 uM incubated for 24 hrs by […]PI staining based cytometry (reference value: 1%); format: functional; in short: as §5
HCT-116 [18] = assay: Induction of apoptosis in Bax-/- human HCT116 cells assessed as increase in cleaved PARP level pre-incubated with 20 uM pan-caspase inhibitor Z-VAD-FMK for 5 hrs followed by compound addition and further incubated for 48 hrs by Western blot method; format: functional, cell-based
In short: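 Cells were pretreated for 5 h with DMSO or 20 µM Z-VAD-FMK before compound exposure. Lysates were made in SDS buffer and quantified by BCA. Proteins were run on 10% SDS-PAGE, transferred to PVDF, and probed with cleaved PARP (1:1000) and GAPDH (1:5000) loading control, with ECL detection.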

HCT-116 [19] = assay: Induction of apoptosis in Bax-/- human HCT116 cells assessed as increase in cleaved PARP level at 4 to 16 uM by Western blot method; format: functional, cell-based; in short: as §6
HCT-116 [20] = assay: Cytotoxicity against Bax-/- human HCT116 cells assessed as reduction in cell viability incubated for 24 hrs by CCK8 assay; format: functional, cell-based
In short: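 Cells were seeded at 3×10^4 per well, grown 24 h, then exposed to increasing concentrations for 24 h. CCK-8 reagent was added for 1 h at 37 °C and absorbance was read at 450 nm. Cells were kept in McCoy's 5A with 10% FBS, and n=3.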

CCN(CC)CCCNC(=O)c1cn(CCCc2ccccc2)c2cc(Cl)ccc2c1=O.Cl
inhibition (HCT-116 [1]): Active | inhibition (RKO [2]): Dose-dependent effect | Activity (HCT-116 [3]): 18.2% | inhibition (HCT-116 [4]): inactive | IC50 (HCT-116 [5]): 5.79 µM | Activity (HCT-116 [6]): 1.7% | IC50 (HCT-8): 6.82 µM | Activity (HCT-116 [7]): 46.7% | inhibition (HCT-116 [8]): inactive | inhibition (HCT-116 [9]): Dose-dependent effect | Activity (HCT-116 [10]): 2.1% | Activity (HCT-116 [11]): 4.6% | Activity (HCT-116 [12]): 62.5% | Activity (HCT-116 [13]): 87.7% | IC50 (BGC-823): 4.92 µM | IC50 (HepG2): 3.94 µM | Activity (HCT-116 [14]): 4.3% | Activity (HCT-116 [15]): Active | IC50 (RKO [16]): 4.87 µM | Activity (HCT-116 [17]): 6.5% | Activity (HCT-116 [18]): inactive | Activity (HCT-116 [19]): Active | Activity (HCT-116 [20]): Dose-dependent effect
